We go through two compounds from paper PMC9184248 (Journal of Pesticide Science, 2022).

Each structure is given as a SMILES string.

What all share (assay): two-electrode voltage clamp, Xenopus oocytes
Type in all cases: cell-based
On the technique in general: In two-electrode clamp one electrode senses voltage and the other passes current.

Experiment [1] has as its target T1, LsRDLR (Laodelphax striatellus RDL GABA receptor) (Laodelphax striatellus, UniProt Q0ECT5, F95S/Y91F).
T1 sequence (Q0ECT5 23-487 Y91F/F95S): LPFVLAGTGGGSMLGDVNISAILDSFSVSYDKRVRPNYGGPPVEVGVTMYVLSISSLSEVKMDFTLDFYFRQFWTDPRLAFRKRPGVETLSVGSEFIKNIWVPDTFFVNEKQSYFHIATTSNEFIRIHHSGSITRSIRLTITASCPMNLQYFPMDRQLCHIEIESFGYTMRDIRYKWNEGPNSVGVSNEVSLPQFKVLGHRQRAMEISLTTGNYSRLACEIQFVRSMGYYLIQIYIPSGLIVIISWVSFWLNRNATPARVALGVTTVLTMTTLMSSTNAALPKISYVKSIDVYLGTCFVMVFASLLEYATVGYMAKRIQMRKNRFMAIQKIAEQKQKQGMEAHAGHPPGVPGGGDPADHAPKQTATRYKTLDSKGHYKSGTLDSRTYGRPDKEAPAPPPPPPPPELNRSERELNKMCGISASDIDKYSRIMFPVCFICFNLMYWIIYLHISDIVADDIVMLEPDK
In a few lines:
(§1)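 WT or site-directed mutant LsRDL cRNA (5 ng) injected into defolliculated Xenopus oocytes, which were then held 48 hr at 16°C in SOS (pH 7.6). Clamped at −80 mV, perfused with SOS at 18–20°C. GABA applied for 3 sec at 30–60 sec intervals. EC50 from a four-parameter variable-slope logistic fit; ≥6 oocytes from ≥2 frogs; mean±S.D.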

Experiment [2] concerns the target T2, LsRDLR (Laodelphax striatellus RDL GABA receptor) (Laodelphax striatellus, UniProt Q0ECT5, F128Y).
T2 sequence (Q0ECT5 23-487 F128Y): T1 sequence (Q0ECT5 23-487 Y91F/F95S)
The procedure, abridged: as §1

The target in experiment [3] is T3, LsRDLR (Laodelphax striatellus RDL GABA receptor) (Laodelphax striatellus, UniProt Q0ECT5).
T3 sequence (Q0ECT5 23-487): T1 sequence (Q0ECT5 23-487 Y91F/F95S)
The procedure, abridged:
as §1

For experiment [4], the target named is T4, LsRDLR (Laodelphax striatellus RDL GABA receptor) (Laodelphax striatellus, UniProt Q0ECT5, F95S).
T4 sequence (Q0ECT5 23-487 F95S): T1 sequence (Q0ECT5 23-487 Y91F/F95S)
The procedure, abridged: as §1

For experiment [5], the target named is T5, LsRDLR (Laodelphax striatellus RDL GABA receptor) (Laodelphax striatellus, UniProt Q0ECT5, F128Y/F95S).
T5 sequence (Q0ECT5 23-487 F95S/F128Y): T1 sequence (Q0ECT5 23-487 Y91F/F95S)
The procedure, abridged: as §1

Experiment [6] addresses T6, LsRDLR (Laodelphax striatellus RDL GABA receptor) (Laodelphax striatellus, UniProt Q0ECT5, Y91F).
T6 sequence (Q0ECT5 23-487 Y91F): T1 sequence (Q0ECT5 23-487 Y91F/F95S)
In a few lines:
as §1

Experiment [7] addresses T7, LsRDLR (Laodelphax striatellus RDL GABA receptor) (Laodelphax striatellus, UniProt Q0ECT5, F128Y/F95S/Y91F).
T7 sequence (Q0ECT5 23-487 Y91F/F95S/F128Y): T1 sequence (Q0ECT5 23-487 Y91F/F95S)
The procedure, abridged: as §1

The target in experiment [8] is T8, LsRDLR (Laodelphax striatellus RDL GABA receptor) (Laodelphax striatellus, UniProt Q0ECT5, F128Y/Y91F).
T8 sequence (Q0ECT5 23-487 Y91F/F128Y): T1 sequence (Q0ECT5 23-487 Y91F/F95S)
In a few lines: as §1

For experiment [9], the target named is T3, LsRDLR (Laodelphax striatellus RDL GABA receptor). Conditions: read-out: % of control GABA response remaining at 30 μM gabazine.

Turning to `NCCCC(=O)O` [GABA], the 50% effective concentration (EC50) turned out to be 63.2 ± 23.8 µM in experiment [1]; 43.7 ± 10.2 µM in experiment [2]; 6.83 ± 3.74 µM in [3]; 4.08 ± 1.31 µM in experiment [4]; 25.6 ± 11.9 µM in experiment [5]; 131 ± 45 µM in experiment [6]. The values for the 50% effective concentration (EC50) in [7] and in experiment [8] were 15.4 ± 3.7 µM and 37.3 ± 11.8 µM, respectively.

`COc1ccc(-c2ccc(=N)n(CCCC(=O)O)n2)cc1` [gabazine, 2-(3-carboxypropyl)-6-(4-methoxyphenyl)-2,3-dihydropyridazin-3-iminium bromide]: in experiment [9], the remaining activity at 30 µM was 77.8 ± 8%.

The term EC50 denotes the concentration that produces a half-maximal response. A higher EC50 goes with a less potent agent.
